23 compounds from ChEMBL document CHEMBL4411319, “Discovery of Macrocyclic Inhibitors of Apurinic/Apyrimidinic Endonuclease 1” (J Med Chem, 2019) can be followed below.

For assay [1], the target named is T1, DNA repair nuclease/redox regulator APEX1 (Homo sapiens, UniProt P27695). Description: Inhibition of full length human APE1 assessed as reduction in endonuclease activity by measuring DNA cleavage of abasic sites using 6-FAM labelled two annealed oligonucleotides as AP site mimic substrate by fluorescence-based assay. The method in brief:
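Purified full-length APE1 (0.25-1.25 nM) added at once to 50 nM annealed duplex: 5'-6-FAM-labelled AP-site-mimic strand paired with a quencher-labelled strand. Buffer 50 mM Tris, 1 mM MgCl2, 50 mM NaCl, pH 7.5. Compound in triplicate, 10-point 1:2 dilution from 100 μM. Fluorescence from cleavage read kinetically at five 1-min intervals. Reaction rate compared with DMSO vehicle.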

Assay [2] is described as follows: Cytotoxicity against human Pa02C cells after 48 hrs by Alamar Blue-based assay. Format: functional, cell-based. The method in brief:
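Patient-derived pancreatic Pa02c cells, low passage, kept in DMEM with 10% FBS. Plated at 2000 cells/well on poly-D-lysine-coated plates and grown overnight at 37 °C, 5% CO2. Dosed in 5% FBS DMEM from 100 μM, 1:2 serial dilution, 5 points, with DMSO vehicle and drug-background wells. Grown 48 h, then fresh medium with 10% Alamar Blue for 4 h and fluorescence read. Background subtracted, normalized to media alone, mean with standard error.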

Assay [3] concerns the target T1, DNA repair nuclease/redox regulator APEX1. Description: Inhibition of APE1 in human ST8814 cells assessed as effect on MMS-induced DNA damage by measuring tail DNA level at 100 uM after 1 hr in presence of MMS by comet assay. Format: cell-based. Further details: scale not given: the % may be the effect or the level left. The method in brief: (§1)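 Malignant peripheral nerve sheath tumor ST8814 cells seeded at 130,000/well in DMEM + 10% FBS and grown overnight. Treated 1 h at 37 °C in Opti-MEM with compound (100 μM or EC30) alone or with 1.0 mM MMS. Trypsinized, then alkaline comet assay: lysis 60 min, unwinding at pH 13 for 20 min, electrophoresis at 1 V/cm for 30 min, SYBR Gold stain. Percent tail DNA averaged over 20 comets; two independent experiments.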

Assay [4] can be described thus: Induction of DNA damage in human ST8814 cells measuring tail DNA level at 100 uM after 1 hr in presence of MMS by comet assay (reference value: 16%). Type of assay: functional. The method in brief:
as §1

Where only a bound is given, the exact number is not on record here.

T1 sequence (P27695 whole entry): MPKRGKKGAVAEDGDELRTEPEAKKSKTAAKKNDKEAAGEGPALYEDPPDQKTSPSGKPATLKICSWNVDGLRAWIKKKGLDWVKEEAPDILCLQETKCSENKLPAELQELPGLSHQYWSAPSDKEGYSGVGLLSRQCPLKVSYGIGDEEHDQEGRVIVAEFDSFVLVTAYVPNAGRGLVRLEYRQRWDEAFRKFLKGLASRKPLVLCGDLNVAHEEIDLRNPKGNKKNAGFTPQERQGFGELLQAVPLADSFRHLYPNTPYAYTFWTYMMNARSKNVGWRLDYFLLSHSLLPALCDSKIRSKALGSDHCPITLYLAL

Take `Cc1ccc([C@@H]2CC(=O)N[C@@H](Cc3c[nH]c4ccccc34)C(=O)N[C@@H](c3cccn3S(=O)(=O)c3ccc(C)cc3)[C@@H](C)/C=C/CC(=O)N2)cc1`: the 50% inhibitory concentration (IC50) in assay [1] stood at 2.5 µM. This compound also gave a concentration for a half-maximal effect (EC50) in assay [2] above 100 µM. Further, the Activity worked out at 40% in assay [3] and 20% in assay [4].
As for `C[C@H]1/C=C/CC(=O)OCCCC(=O)N[C@@H](Cc2c[nH]c3ccccc23)C(=O)N[C@H]1c1ccccc1`, the IC50 in assay [1] is above 100 µM. This compound displayed an EC50 in assay [2] above 100 µM.
In the case of `Cc1ccc(S(=O)(=O)n2cccc2[C@@H]2NC(=O)[C@H](Cc3c[nH]c4ccccc34)NC(=O)C(Oc3ccc(C(F)(F)F)cc3)CCOC(=O)C/C=C/[C@@H]2C)cc1` (stereo partly specified), in assay [1], the IC50 was 2.5 µM and the inhibition entry was “Dose-dependent effect”.
For `Cc1ccc(S(=O)(=O)n2cccc2[C@@H]2NC(=O)[C@H](Cc3c[nH]c4ccccc34)NC(=O)C(Oc3ccccc3)CCOC(=O)C/C=C/[C@@H]2C)cc1` (stereo partly specified), the inhibition entry in assay [1] was “Dose-dependent effect”.
Regarding `Cc1ccc(S(=O)(=O)n2cccc2[C@@H]2NC(=O)[C@H](Cc3c[nH]c4ccccc34)NC(=O)C[C@@H](c3ccc(F)cc3)NC(=O)C/C=C/[C@@H]2C)cc1`, the IC50 in assay [1] was found to be 5.7 µM. In addition, the EC50 in assay [2] was above 100 µM.
For the compound `C[C@H]1/C=C/CC(=O)OCCCCC(=O)N[C@@H](Cc2c[nH]c3ccccc23)C(=O)N[C@H]1c1ccccc1`, the concentration for half-maximal inhibition (IC50) in assay [1] was 63.5 µM. In assay [2], the concentration giving a half-maximal response (EC50) was above 50 µM.
On to `Cc1ccc(S(=O)(=O)n2cccc2[C@@H]2NC(=O)[C@H](Cc3c[nH]c4ccccc34)NC(=O)CCCCOC(=O)C/C=C/[C@@H]2C)cc1`, for which, in assay [1], the IC50 came to 9.3 µM. In addition, in assay [2], the half-maximal effective concentration (EC50) is above 100 µM. Besides, the Activity in assay [3] amounted to 27%; in assay [4], 26%.
Regarding `Cc1ccc(S(=O)(=O)n2cccc2[C@@H]2NC(=O)[C@H](Cc3c[nH]c4ccccc34)NC(=O)CCCCNC(=O)C/C=C/[C@@H]2C)cc1`, the IC50 in assay [1] is above 50 µM. Moreover, the EC50 in assay [2] is above 100 µM.
For `Cc1ccc(S(=O)(=O)n2cccc2[C@@H]2NC(=O)[C@H](Cc3c[nH]c4ccccc34)NC(=O)C[C@@H](c3ccc(Cl)cc3)NC(=O)C/C=C/[C@@H]2C)cc1`, in that order: 12.1 µM and above 100 µM.
With `Cc1ccc(S(=O)(=O)n2cccc2[C@@H]2NC(=O)[C@H](Cc3c[nH]c4ccccc34)NC(=O)C[C@@H](c3cccc(C(F)(F)F)c3)NC(=O)C/C=C/[C@@H]2C)cc1`, the IC50 in assay [1] is 52.6 µM. The compound also came in with an EC50 in assay [2] of 6.7 µM.
Consider `Cc1ccc(S(=O)(=O)n2cccc2[C@@H]2NC(=O)[C@H](Cc3c[nH]c4ccccc34)NC(=O)C[C@H](CCc3ccccc3)NC(=O)C/C=C/[C@@H]2C)cc1`, for which the IC50 in assay [1] is 2.6 µM. For the same compound, the EC50 in assay [2] is above 100 µM.
Take `Cc1ccc(S(=O)(=O)n2cccc2[C@@H]2NC(=O)[C@H](Cc3c[nH]c4ccccc34)NC(=O)C(c3ccccc3)CCOC(=O)C/C=C/[C@@H]2C)cc1` (stereo partly specified): the inhibition result in assay [1] is “Dose-dependent effect”.
With `Cc1ccc(S(=O)(=O)n2cccc2[C@@H]2NC(=O)[C@H](Cc3c[nH]c4ccccc34)NC(=O)C[C@@H](Cc3ccc(Cl)cc3)NC(=O)C/C=C/[C@@H]2C)cc1`, the IC50 in assay [1] was found to be 1.9 µM. In assay [2], this compound displayed a concentration for a half-maximal effect (EC50) above 100 µM.
Consider `Cc1ccc(S(=O)(=O)n2cccc2[C@@H]2NC(=O)[C@H](Cc3c[nH]c4ccccc34)NC(=O)CCNC(=O)C/C=C/[C@@H]2C)cc1`, for which, in assay [1], the IC50 worked out at 33.2 µM. In addition, the 50% effective concentration (EC50) in assay [2] amounted to 58.4 µM. In addition, the results for the Activity in assay [3] and in assay [4] were 96% and 12%, respectively.
Regarding `Cc1ccc(S(=O)(=O)n2cccc2[C@@H]2NC(=O)[C@H](Cc3c[nH]c4ccccc34)NC(=O)CCCOC(=O)C/C=C/[C@@H]2C)cc1`, in assay [1], the 50% inhibitory concentration (IC50) was 10.6 µM. For the same compound, in assay [2], the EC50 was above 100 µM.
Consider `CC(=O)Nc1sc2c(c1-c1nc3ccccc3s1)CCN(C(C)C)C2`, for which the Activity in assay [3] came out at 34%; in assay [4] it was 17%.
On to `C[C@H]1/C=C/CC(=O)OCCC(Oc2ccc3c(c2)OCO3)C(=O)N[C@@H](Cc2c[nH]c3ccccc23)C(=O)N[C@H]1c1ccccc1` (stereo partly specified), for which, in assay [1], the IC50 was found to be 1.8 µM and the inhibition result is “Dose-dependent effect”.
Consider `C[C@H]1/C=C/CC(=O)N[C@H](c2ccc(Cl)cc2)CC(=O)N[C@@H](Cc2c[nH]c3ccccc23)C(=O)N[C@H]1c1ccccc1`, for which the IC50 in assay [1] was above 100 µM. In assay [2], this compound had an EC50 of 22 µM.
`Cc1ccc(S(=O)(=O)n2cccc2[C@@H]2NC(=O)[C@H](Cc3c[nH]c4ccccc34)NC(=O)C[C@@H](c3ccc(C(F)(F)F)cc3)NC(=O)C/C=C/[C@@H]2C)cc1`: the concentration for half-maximal inhibition (IC50) in assay [1] stood at 1.3 µM. This compound showed an EC50 in assay [2] above 100 µM. In addition, the Activity in assay [3] amounted to 95%; in assay [4], 18%.
As for `C[C@H]1/C=C/CC(=O)N[C@H](c2ccc(C(F)(F)F)cc2)CC(=O)N[C@@H](Cc2c[nH]c3ccccc23)C(=O)N[C@H]1c1ccccc1`, the IC50 in assay [1] was found to be 26.5 µM. The compound also came in with an EC50 in assay [2] of 58.5 µM. Moreover, the Activity was found to be 67% in assay [3] and 12% in assay [4].
For `Cc1ccc(S(=O)(=O)n2cccc2[C@@H]2NC(=O)[C@H](Cc3c[nH]c4ccccc34)NC(=O)CCCNC(=O)C/C=C/[C@@H]2C)cc1`, the half-inhibitory concentration (IC50) in assay [1] is 29.2 µM. Further, a half-maximal effect in assay [2] (EC50) was put at 35 µM.
Consider `C[C@H]1/C=C/CC(=O)N[C@H](c2ccc(F)cc2)CC(=O)N[C@@H](Cc2c[nH]c3ccccc23)C(=O)N[C@H]1c1ccccc1`, for which the IC50 in assay [1] turned out to be 55.1 µM. Further, the concentration giving a half-maximal response (EC50) in assay [2] came out at 36.2 µM.
For the compound `Cc1ccc(S(=O)(=O)n2cccc2[C@@H]2NC(=O)[C@H](Cc3c[nH]c4ccccc34)NC(=O)C[C@@H](CCc3ccccc3)NC(=O)C/C=C/[C@@H]2C)cc1`, the IC50 in assay [1] stood at 2.7 µM. The compound further gave an EC50 in assay [2] above 100 µM. Further, the Activity in assay [3] amounted to 54%; in assay [4] it was 12%.
